According to paper PMC8332596 (Clinical Pharmacokinetics, 2021):
Like-named read-outs stand apart in the source and are kept apart here.

Key:
[1] = assay type: in vivo, human; conditions: single 5 mg SC; for tmax median of differences (90% CI): Hodges–Lehmann; for tmax: median (range)
In short: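 Single SC 5 mg dose given on day 1. Plasma was drawn predose and at 8, 12, 24, 48, 72, 96, 168, 336 and 648 h, then stored at about −70 °C. Drug was immunoprecipitated and quantified by LC–high-resolution MS (HESI, positive ion) over 2.00–500.00 ng/mL. Noncompartmental analysis used actual times, trapezoidal AUClast and log-linear λz. Log AUC/Cmax ratios versus control came from ANOVA with 90% CI; tmax by Hodges–Lehmann.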

[2] = dose range 0.5 to 15 mg, single-dose levels and steady state; cited from earlier work
[3] = Safety and tolerability after a single subcutaneous dose of tirzepatide 5 mg; assay type: in vivo, human; conditions: single 5 mg SC
In short: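 Open-label phase I single-dose study in adults aged 18–85 y with BMI 19.0–40.0 kg/m2, grouped by MDRD eGFR. ESRD subjects were dialysed on high-flux polysulfone membranes. AEs were recorded at screening and on days 1, 2, 3, 4, 5, 8, 15 and ≥28. Glucose was checked predose, at 12–336 h and on day ≥28, with hypoglycaemia defined per ADA guidance. ISRs were assessed to 48 h. Labs (incl. amylase/lipase), vitals and ECGs were taken at set visits.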

[4] = Immunogenicity: antidrug antibodies in serum; assay type: in vivo, human; conditions: single 5 mg SC, maximum of 30 days of ADA monitoring postdose
[5] = cited from earlier work
[6] = once-weekly dulaglutide 1.5 mg; patients with T2D; cited from earlier work
[7] = moderate renal impairment, N = 8
[8] = mild-to-moderate renal impairment

With `CC[C@H](C)[C@H](NC(=O)[C@H](CC(C)C)NC(=O)[C@H](Cc1c[nH]c2ccccc12)NC(=O)[C@H](CCC(N)=O)NC(=O)[C@@H](NC(=O)[C@H](Cc1ccccc1)NC(=O)[C@H](C)NC(=O)[C@H](CCCCNC(=O)COCCOCCNC(=O)COCCOCCNC(=O)CC[C@H](NC(=O)CCCCCCCCCCCCCCCCCCC(=O)O)C(=O)O)NC(=O)[C@H](CCC(N)=O)NC(=O)[C@H](C)NC(=O)[C@@H](NC(=O)[C@H](CCCCN)NC(=O)[C@H](CC(=O)O)NC(=O)[C@H](CC(C)C)NC(=O)C(C)(C)NC(=O)[C@@H](NC(=O)[C@H](CO)NC(=O)[C@H](Cc1ccc(O)cc1)NC(=O)[C@H](CC(=O)O)NC(=O)[C@H](CO)NC(=O)[C@@H](NC(=O)[C@H](Cc1ccccc1)NC(=O)[C@@H](NC(=O)CNC(=O)[C@H](CCC(=O)O)NC(=O)C(C)(C)NC(=O)[C@@H](N)Cc1ccc(O)cc1)[C@@H](C)O)[C@@H](C)O)[C@@H](C)CC)[C@@H](C)CC)C(C)C)C(=O)N[C@@H](C)C(=O)NCC(=O)NCC(=O)N1CCC[C@H]1C(=O)N[C@@H](CO)C(=O)N[C@@H](CO)C(=O)NCC(=O)N[C@@H](C)C(=O)N1CCC[C@H]1C(=O)N1CCC[C@H]1C(=O)N1CCC[C@H]1C(=O)N[C@@H](CO)C(N)=O` [tirzepatide] the half-life ([1]; human, plasma, sc, 5 mg, t½, ESRD, n = 8, geometric mean (range)) was 151 h, the “tmax median of differences (90% CI)” value ([1]; ESRD vs normal renal function) was 0.00 h and the tmax ([1]; ESRD, n = 8) was 48.00 (24.00–96.00) h. The “relationship between exposure (Cmax, AUClast, AUC∞) and MDRD eGFR” value ([1]; linear regression, eGFR as continuous variable) was “did not show a relationship”, the “higher AUClast versus control” value ([1]; mild renal impairment group classified by CLCR (Cockcroft–Gault)) was 23% and the “tmax median of differences (90% CI)” value ([1]; mild renal impairment vs normal renal function) was 0.00 h. For the same compound, the t½ ([1]; mild renal impairment, n = 8, geometric mean (range)) was 121 (94.6–138) h, the tmax ([1]; mild renal impairment, n = 8) was 48.00 (12.00–96.00) h and the “increase in AUCs versus normal renal function” value ([1]; moderate renal impairment group) was 25–29%. For the same compound, the “geometric mean AUClast higher than control group” value ([1]; moderate renal impairment vs control, 90% CI 1.04–1.52) was 25%, the “geometric mean AUC∞ higher than control group” value ([1]; moderate renal impairment vs control, 90% CI 1.07–1.56) was 29% and the “dose dependence of PK” value [2] was “linear and dose-proportional”. The “number of subjects with AEs related to tirzepatide” value (“number of subjects with AEs related” below) ([3]; ESRD group (37.5%)) was 3, the Abdominal distention ([3]; ESRD, N = 8) was 0 (0.0) n (%) and the Back pain ([3]; ESRD, N = 8) was 0 (0.0) n (%). For the same compound, the Deaths ([3]; ESRD, N = 8) was 0 (0.0) n (%), the Diarrhea ([3]; ESRD, N = 8) was 0 (0.0) n (%) and the Headache ([3]; ESRD, N = 8) was 0 (0.0) n (%). For the same compound, the Nausea ([3]; ESRD, N = 8) was 1 (12.5) n (%), the “Serious AEs” value ([3]; ESRD, N = 8) was 0 (0.0) n (%) and the “Treatment-emergent AEs” value ([3]; ESRD, N = 8) was 3 (37.5) n (%). For the same compound, the Vomiting ([3]; ESRD, N = 8) was 2 (25.0) n (%), the “alterations in laboratory, vital signs values, ECGs, or blood glucose monitoring” value ([3]; all groups) was “no clinically significant alterations” and the severe hypoglycemic events ([3]; all groups) was “no severe hypoglycemic events”. The “discontinuations due to AEs, serious AEs, deaths” value ([3]; all groups, 45 subjects) was “No discontinuations due to AEs, serious AEs, or deaths”, the tolerability ([3]; all treatment groups) was “well-tolerated” and the “injection-site reactions (ISRs)” value ([3]; assessed predose and 0, 6, 12, 24, 48 h postdose) was “No ISRs were reported”. The “number of subjects with AEs related” value ([3]; control group (7.1%)) was 1, the “number of subjects with AEs related” value ([3]; mild renal impairment group (37.5%)) was 3 and the Abdominal distention ([3]; mild renal impairment, N = 8) was 0 (0.0) n (%). For the same compound, the Back pain ([3]; mild renal impairment, N = 8) was 1 (12.5) n (%), the Deaths ([3]; mild renal impairment, N = 8) was 0 (0.0) n (%) and the Diarrhea ([3]; mild renal impairment, N = 8) was 1 (12.5) n (%). For the same compound, the Headache ([3]; mild renal impairment, N = 8) was 0 (0.0) n (%), the Nausea ([3]; mild renal impairment, N = 8) was 1 (12.5) n (%) and the “Serious AEs” value ([3]; mild renal impairment, N = 8) was 0 (0.0) n (%). The “Treatment-emergent AEs” value ([3]; mild renal impairment, N = 8) was 3 (37.5) n (%), the Vomiting ([3]; mild renal impairment, N = 8) was 0 (0.0) n (%) and the “number of subjects with AEs related” value ([3]; moderate renal impairment group (37.5%)) was 3. The Abdominal distention [3, 7] was 1 (12.5) n (%), the Back pain [3, 7] was 1 (12.5) n (%) and the Deaths [3, 7] was 0 (0.0) n (%). The Diarrhea [3, 7] was 1 (12.5) n (%), the Headache [3, 7] was 0 (0.0) n (%) and the Nausea [3, 7] was 0 (0.0) n (%). The “Serious AEs” value [3, 7] was 0 (0.0) n (%), the “Treatment-emergent AEs” value [3, 7] was 3 (37.5) n (%) and the Vomiting [3, 7] was 0 (0.0) n (%). The Abdominal distention ([3]; normal renal function, N = 14) was 0 (0.0) n (%), the Back pain ([3]; normal renal function, N = 14) was 0 (0.0) n (%) and the Deaths ([3]; normal renal function, N = 14) was 0 (0.0) n (%). The Diarrhea ([3]; normal renal function, N = 14) was 0 (0.0) n (%), the Headache ([3]; normal renal function, N = 14) was 1 (7.1) n (%) and the Nausea ([3]; normal renal function, N = 14) was 0 (0.0) n (%). For the same compound, the “Serious AEs” value ([3]; normal renal function, N = 14) was 0 (0.0) n (%), the “Treatment-emergent AEs” value ([3]; normal renal function, N = 14) was 1 (7.1) n (%) and the Vomiting ([3]; normal renal function, N = 14) was 0 (0.0) n (%). For the same compound, the “treatment-related AEs” value ([3]; severe renal impairment group) was “No treatment-related AEs were reported”, the Abdominal distention ([3]; severe renal impairment, N = 7) was 0 (0.0) n (%) and the Back pain ([3]; severe renal impairment, N = 7) was 0 (0.0) n (%). The Deaths ([3]; severe renal impairment, N = 7) was 0 (0.0) n (%), the Diarrhea ([3]; severe renal impairment, N = 7) was 0 (0.0) n (%) and the Headache ([3]; severe renal impairment, N = 7) was 0 (0.0) n (%). For the same compound, the Nausea ([3]; severe renal impairment, N = 7) was 0 (0.0) n (%), the “Serious AEs” value ([3]; severe renal impairment, N = 7) was 0 (0.0) n (%) and the “Treatment-emergent AEs” value ([3]; severe renal impairment, N = 7) was 0 (0.0) n (%). For the same compound, the Vomiting ([3]; severe renal impairment, N = 7) was 0 (0.0) n (%) and the “treatment-emergent antidrug antibodies (ADAs)” value [4] was “No treatment-emergent ADAs were detected”.
For liraglutide, the “PK versus subjects with normal renal function” value [5, 8] is given as “not significantly altered”.
In the case of exenatide, the “PK changes versus subjects with normal renal function” value ([5]; subcutaneous, mild-to-moderate renal impairment) is given as “clinically acceptable”.
In the case of albiglutide, the “PK versus subjects with normal renal function” value [5, 8] is given as “not significantly altered”.
For lixisenatide, the “differences in PK versus subjects with normal renal function” value [5, 8] is given as “no significant differences” and the drug exposure ([5]; severe renal impairment) is given as “may be increased”.
For dulaglutide, the HbA1c reduction [6] is listed as no more than 1.1%, the body weight reduction [6] is listed as no more than 2.7 kg and the “influence of the extent of renal impairment on PK” value [5] is listed as “not influenced”.
In the case of semaglutide, the “impact of renal impairment on plasma PK” value ([5]; oral) is given as “lack of impact”.
